ChEMBL document CHEMBL1143805, “Synthesis and antimicrobial activities of some novel 1,2,4-triazolo[3,4-b]-1,3,4-thiadiazoles and 1,2,4-triazolo[3,4-b]-1,3,4-thiadiazines carrying thioalkyl and sulphonyl phenoxy moieties” (2007)
≈ marks a conversion by molar mass, not a printed value.

Legend:
Aspergillus flavus = assay: Antifungal activity against Aspergillus flavus NCIM 524; assay type: functional; details: for MIC: Aspergillus flavus, NCIM 524
Method in brief: (§1)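 Agar-well diffusion on Sabouraud agar at pH 5.7. Plates were lawned with a saline spore suspension (one loopful in 3 ml), decanted and dried 1 h at 37 °C. Compounds in DMSO went into punched wells, with a DMSO solvent control. Plates were run in triplicate and kept at 37 °C for 3-4 days, with inhibition-zone diameter as read-out.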

Aspergillus fumigatus = assay: Antifungal activity against Aspergillus fumigatus NCIM 902; assay type: functional; details: for MIC: Aspergillus fumigatus, NCIM 902
Trichophyton benhamiae = assay: Antifungal activity against Trichophyton mentagrophytes; assay type: functional, Arthroderma benhamiae; details: for MIC: Trichophyton benhamiae; method in brief: as §1
Escherichia coli = assay: Antibacterial activity against Escherichia coli ATCC 25922; assay type: functional; details: for MIC: Escherichia coli, ATCC 25922
Method in brief: (§2)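 MIC by serial dilution in Mueller-Hinton broth tubes, pH adjusted to 5.0 with phosphate buffer. A standardized bacterial suspension was inoculated and incubated 16-18 h at 37 °C, and MIC was read as the lowest concentration with no visible growth. Zones were also measured in agar wells on seeded plates, with compounds in DMSO and a DMSO control, triplicate plates, 37 °C for 3-4 days.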

Pseudomonas aeruginosa = assay: Antibacterial activity against Pseudomonas aeruginosa ATCC 27853; assay type: functional; details: for MIC: Pseudomonas aeruginosa, ATCC 27853; method in brief: as §2
Talaromyces marneffei = assay: Antifungal activity against Penicillium marneffei; assay type: functional; details: for MIC: Talaromyces marneffei; method in brief: as §1
Klebsiella pneumoniae = assay: Antibacterial activity against Klebsiella pneumoniae; assay type: functional; details: for MIC: Klebsiella pneumoniae; method in brief: as §2
Staphylococcus aureus = assay: Antibacterial activity against Staphylococcus aureus ATCC 25923; assay type: functional; details: for MIC: Staphylococcus aureus, ATCC 25923; method in brief: as §2

Row | MIC (Aspergillus flavus) [µg/mL] | MIC (Aspergillus fumigatus) [µg/mL] | MIC (Trichophyton benhamiae) [µg/mL] | MIC (Escherichia coli) [µg/mL] | MIC (Pseudomonas aeruginosa) [µg/mL] | MIC (Talaromyces marneffei) [µg/mL] | MIC (Klebsiella pneumoniae) [µg/mL] | MIC (Staphylococcus aureus) [µg/mL] | Compound | inhibition zone (IZ) (Aspergillus flavus) [mm] | inhibition zone (IZ) (Aspergillus fumigatus) [mm] | inhibition zone (IZ) (Trichophyton benhamiae) [mm] | inhibition zone (IZ) (Escherichia coli) [mm] | inhibition zone (IZ) (Pseudomonas aeruginosa) [mm] | inhibition zone (IZ) (Talaromyces marneffei) [mm] | inhibition zone (IZ) (Klebsiella pneumoniae) [mm] | inhibition zone (IZ) (Staphylococcus aureus) [mm]
1 | 12.5 (≈ 29.7 µM) | 12.5 (≈ 29.7 µM) | 12.5 (≈ 29.7 µM) | 12.5 (≈ 29.7 µM) | 12.5 (≈ 29.7 µM) | 25 (≈ 59.4 µM) | 12.5 (≈ 29.7 µM) | 12.5 (≈ 29.7 µM) | CS(=O)(=O)c1ccc(OCc2nnc3sc(-c4cccc(Cl)c4)nn23)cc1 | 11 | 11 | 11 | 11 | 11 | <10 | 11 | 11
2 | 25 (≈ 65.4 µM) | 25 (≈ 65.4 µM) | 25 (≈ 65.4 µM) | 6.25 (≈ 16.3 µM) | 6.25 (≈ 16.3 µM) | 6.25 (≈ 16.3 µM) | 6.25 (≈ 16.3 µM) | 6.25 (≈ 16.3 µM) | CCSc1ccc(OCc2nnc3sc(-c4ccc(C)cc4)nn23)cc1 | <10 | <10 | <10 | 16 | 16 | 16 | 16 | 16
3 | 12.5 (≈ 32.3 µM) | 12.5 (≈ 32.3 µM) | 12.5 (≈ 32.3 µM) | 12.5 (≈ 32.3 µM) | 12.5 (≈ 32.3 µM) | 25 (≈ 64.7 µM) | 12.5 (≈ 32.3 µM) | 12.5 (≈ 32.3 µM) | CS(=O)(=O)c1ccc(OCc2nnc3sc(-c4ccccc4)nn23)cc1 | 11 | 11 | 11 | 11 | 11 | <10 | 11 | 11
4 | 25 (≈ 55.4 µM) | 25 (≈ 55.4 µM) | 25 (≈ 55.4 µM) | 25 (≈ 55.4 µM) | 25 (≈ 55.4 µM) | 25 (≈ 55.4 µM) | 25 (≈ 55.4 µM) | 25 (≈ 55.4 µM) | CCSc1ccc(OCc2nnc3n2N=C(c2ccc(Cl)cc2Cl)CS3)cc1 | <10 | <10 | <10 | <10 | <10 | <10 | <10 | <10
5 | 25 (≈ 62.7 µM) | 25 (≈ 62.7 µM) | 25 (≈ 62.7 µM) | 25 (≈ 62.7 µM) | 25 (≈ 62.7 µM) | 25 (≈ 62.7 µM) | 25 (≈ 62.7 µM) | 25 (≈ 62.7 µM) | CCSc1ccc(OCc2nnc3sc(-c4ccc(OC)cc4)nn23)cc1 | <10 | <10 | <10 | <10 | <10 | <10 | <10 | <10
6 | 25 (≈ 58.5 µM) | 25 (≈ 58.5 µM) | 25 (≈ 58.5 µM) | 25 (≈ 58.5 µM) | 25 (≈ 58.5 µM) | 25 (≈ 58.5 µM) | 25 (≈ 58.5 µM) | 25 (≈ 58.5 µM) | CSc1ccc(OCc2nnc3n2N=C(c2ccc(O)c(C(N)=O)c2)CS3)cc1 | <10 | <10 | <10 | <10 | <10 | <10 | <10 | <10
7 | 25 (≈ 65 µM) | 25 (≈ 65 µM) | 25 (≈ 65 µM) | 25 (≈ 65 µM) | 25 (≈ 65 µM) | 25 (≈ 65 µM) | 25 (≈ 65 µM) | 25 (≈ 65 µM) | CCSc1ccc(OCc2nnc3sc(-c4ccccc4O)nn23)cc1 | <10 | <10 | <10 | <10 | <10 | <10 | <10 | <10
8 | 25 (≈ 65.2 µM) | 25 (≈ 65.2 µM) | 25 (≈ 65.2 µM) | 25 (≈ 65.2 µM) | 25 (≈ 65.2 µM) | 25 (≈ 65.2 µM) | 25 (≈ 65.2 µM) | 25 (≈ 65.2 µM) | CCSc1ccc(OCc2nnc3sc(-c4ccccc4N)nn23)cc1 | <10 | <10 | <10 | <10 | <10 | <10 | <10 | <10
9 | 12.5 (≈ 29.7 µM) | 12.5 (≈ 29.7 µM) | 12.5 (≈ 29.7 µM) | 12.5 (≈ 29.7 µM) | 12.5 (≈ 29.7 µM) | 25 (≈ 59.4 µM) | 12.5 (≈ 29.7 µM) | 12.5 (≈ 29.7 µM) | CS(=O)(=O)c1ccc(OCc2nnc3sc(-c4ccccc4Cl)nn23)cc1 | 11 | 11 | 11 | 11 | 11 | <10 | 11 | 11
10 | 6.25 (≈ 17 µM) | 6.25 (≈ 17 µM) | 6.25 (≈ 17 µM) | 6.25 (≈ 17 µM) | 6.25 (≈ 17 µM) | 6.25 (≈ 17 µM) | 6.25 (≈ 17 µM) | 6.25 (≈ 17 µM) | CCSc1ccc(OCc2nnc3sc(-c4ccccc4)nn23)cc1 | 16 | 16 | 16 | 16 | 16 | 16 | 16 | 16
11 | 6.25 (≈ 14.8 µM) | 6.25 (≈ 14.8 µM) | 6.25 (≈ 14.8 µM) | 6.25 (≈ 14.8 µM) | 6.25 (≈ 14.8 µM) | 6.25 (≈ 14.8 µM) | 6.25 (≈ 14.8 µM) | 6.25 (≈ 14.8 µM) | CSc1ccc(OCc2nnc3sc(-c4cccc(Cl)c4Cl)nn23)cc1 | 16 | 16 | 16 | 16 | 16 | 16 | 16 | 16
12 | 25 (≈ 64.3 µM) | 25 (≈ 64.3 µM) | 25 (≈ 64.3 µM) | 25 (≈ 64.3 µM) | 25 (≈ 64.3 µM) | 25 (≈ 64.3 µM) | 25 (≈ 64.3 µM) | 25 (≈ 64.3 µM) | CSc1ccc(OCc2nnc3sc(-c4ccccc4Cl)nn23)cc1 | <10 | <10 | <10 | <10 | <10 | <10 | <10 | <10
